Results: ChEMBL document CHEMBL4346674, “Structure-activity relationships and mechanistic studies of novel mitochondria-targeted, leishmanicidal derivatives of the 4-aminostyrylquinoline scaffold” (Eur J Med Chem, 2019)
Active and inactive are the calls of the source.

Tests used:
[1] = system: Leishmania pifanoi; assay: Antileishmanial activity against Leishmania pifanoi […] axenic amastigotes incubated for 96 hrs by MTT assay; assay type: functional, organism-based
In short: (§1)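 Parasites washed in HBSS-Glc and resuspended at 2×10^6 cells/ml in fresh growth medium with compound at 0.78-50.0 µM. Promastigotes grown in RPMI 1640-modified medium + 10% HIFCS, 72 h at 26 °C; axenic amastigotes in medium 199 + 20% HIFCS + 50 µg/ml hemin, 96 h at 32 °C. MTT 0.5 mg/ml for 2 h, formazan dissolved in SDS (5% final), absorbance 590 nm. Triplicates, ≥2 experiments, IC50 computed.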

[2] = system: Leishmania donovani; assay: Antileishmanial activity against Leishmania donovani MHOM/SD/00/1S-2D promastigotes incubated for 72 hrs by MTT assay; assay type: functional, organism-based; in short: as §1
[3] = system: J774; assay: Cytotoxicity against mouse J774 cells incubated for 48 hrs by MTT assay; assay type: cell-based; conditions: J774, 48 h
In short: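 J774.1 cells grown in RPMI-1640 + 10% heat-inactivated FCS, 2 mM L-glutamine, penicillin-streptomycin, 37 °C, 5% CO2. Seeded at 10^5 cells/well and left overnight, then compound in fresh medium for 48 h. MTT 0.5 mg/ml final, 2 h; SDS 0.1% final, 2 h at 37 °C; read at 595 nm. Triplicate samples, ≥2 independent experiments; CC50 calculated.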

[4] = Selectivity index, ratio of IC50 for mouse J774 cells to IC50 for Leishmania pifanoi […] axenic amastigotes; assay type: toxicity; conditions: read-out: Ratio IC50
[5] = system: Leishmania donovani; assay: Antileishmanial activity against Leishmania donovani promastigotes harboring 3-Luc gene assessed as decrease in parasites viability using DMNEP-D-luciferin as substrate at 50 uM incubated for 10 mins by luminescence assay relative to control; assay type: functional
In short: (§2)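 3-Luc L. donovani promastigotes, episomally expressing cytoplasmic firefly luciferase and grown at 26 °C in RPMI 1640-modified medium + 10% HIFCS with G-418 (30 µg/ml). Assay: cells at 20 × 10^6/ml in HBSS-Glc with caged DMNPE-luciferin (50 µM final). Compound added once luminescence plateaued; luminescence followed over time, expressed as % of value at addition (100%). Luciferase inhibition controls run.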

[6] = system: Leishmania donovani; assay: Induction of plasma membrane permeabilization in Leishmania donovani MHOM/SD/00/1S-2D promastigotes at 50 uM by sytox green-based fluorescence assay; assay type: functional, organism-based
In short: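 Promastigotes at 20×10^6 cells/ml in HBSS-Glc with SYTOX Green 1.0 μM final. Compound added after a stable baseline; fluorescence rise (ex 504/em 524 nm) monitored. Values given as percent of full permeabilization by 0.1% Triton X-100.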

[7] = system: Leishmania pifanoi; assay: Antileishmanial activity against CFSE-labelled Leishmania pifanoi MHOM/VE/60/Ltrod axenic amastigotes infected in mouse peritoneal macrophage assessed as infection index at 10 uM incubated for 12 hrs by DAPI staining based confocal microscopic method (reference value: 5.3 +/- 2.5); assay type: functional
[8] = system: Leishmania donovani; assay: Antileishmanial activity against Leishmania donovani promastigotes harboring 3-Luc gene assessed as threshold concentration of compound using DMNEP-D-luciferin as substrate measured at < 5 mins by luminescence assay; assay type: functional; in short: as §2
[9] = system: Leishmania donovani; assay: Induction of mitochondrial dysfunction in Leishmania donovani MHOM/SD/00/1S-2D promastigotes as mitochondrial membrane potential at 50 uM incubated for 4 hrs by Rh123 staining based flow cytometry; assay type: functional, organism-based
[10] = system: Leishmania donovani; assay: Induction of mitochondrial dysfunction in Leishmania donovani MHOM/SD/00/1S-2D promastigotes as mitochondrial membrane potential at 25 uM incubated for 4 hrs by Rh123 staining based flow cytometry; assay type: functional, organism-based
[11] = Drug localization in mitochondria of Leishmania pifanoi MHOM/VE/60/Ltrod axenic amastigotes assessed as punctate pattern formation at 20 uM incubated for 1 hr by DAPI staining based confocal microscopic method; assay type: ADME
In short: (§3)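 Living axenic amastigotes given compound 20 µM for 1 h at 32 °C, then DAPI 5 µg/ml for 30 min before confocal imaging. Compound ex 488/em 520 nm, DAPI ex 350/em 460 nm. For depolarized mitochondria, 1 mM KCN added 15 min before compound. For colocalization, MitoTracker Red 0.05 µM (10 min, 32 °C) preceded compound; overlap given as Pearson coefficient.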

[12] = Drug localization in KCN-induced depolarized Leishmania pifanoi MHOM/VE/60/Ltrod axenic amastigotes mitochondria at 20 uM pretreated with KCN for 15 mins followed by compound addition and measured at 1 hr by MitoTracker dye based confocal microscopic method; assay type: ADME; in short: as §3
[13] = system: Leishmania donovani; assay: Induction of morphological changes in Leishmania donovani MHOM/SD/00/1S-2D promastigotes assessed as swollen mitochondrion at 5 uM incubated for 12 hrs by TEM analysis; assay type: functional, organism-based
In short: (§4)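 Promastigotes held in full growth medium with compound 5 μM for 12 h. Washed with HBSS, fixed in 5% glutaraldehyde, post-fixed with 2.5% OsO4 for 1 h, dehydrated through graded ethanol, treated with propylene oxide, embedded in Epon 812. Sections cut with a diamond knife and examined by transmission electron microscopy.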

[14] = system: Leishmania donovani; assay: Induction of cell cycle arrest in Leishmania donovani MHOM/SD/00/1S-2D promastigotes assessed as cell accumulation in subG1 phase at 20 uM incubated for 48 hrs by propidium iodide staining based flow cytometric analysis (RVb = 4.6%); assay type: functional
[15] = system: Leishmania donovani; assay: Induction apoptosis in Leishmania donovani MHOM/SD/00/1S-2D promastigotes at 20 uM incubated for 48 hrs by propidium iodide staining based flow cytometric analysis; assay type: functional, organism-based
[16] = system: Leishmania donovani; assay: Induction of morphological changes in Leishmania donovani MHOM/SD/00/1S-2D promastigotes assessed as strong vacuolization of the cytoplasm at 5 uM incubated for 12 hrs by TEM analysis; assay type: functional, organism-based; in short: as §4
[17] = system: Leishmania donovani; assay: Induction of morphological changes in Leishmania donovani MHOM/SD/00/1S-2D promastigotes assessed as appearance of distended acidocalcisomes at 5 uM incubated for 12 hrs by TEM analysis; assay type: functional, organism-based; in short: as §4
[18] = system: Leishmania donovani; assay: Induction of morphological damage in Leishmania donovani MHOM/SD/00/1S-2D promastigotes assessed as increase in intracellular acidic pH at 5 uM pretreated with acridine orange followed by compound addition and measured at 1 hr by acridine orange based confocal microscopic method; assay type: functional, organism-based
In short: (§5)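 Promastigotes at 40×10^6 cells/ml loaded with acridine orange 2 μM (5 min, 26 °C), washed and readjusted to the same density. Kinetic fluorescence (ex 488/em 530 nm) followed after adding compound 5 μM once the signal was stable. For confocal imaging, loaded cells were given compound 5 μM for 1 h, washed and immobilized on hydrogel; imaged at ex 488/em 650 nm.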

[19] = system: Leishmania donovani; assay: Induction of morphological damage in Leishmania donovani MHOM/SD/00/1S-2D promastigotes assessed as increase in intracellular acidic pH at 5 uM pretreated with acridine orange followed by compound addition by acridine orange based fluorescence assay; assay type: functional, organism-based; in short: as §5
[20] = Inhibition of luciferase (unknown origin) at 50 uM
[21] = system: Leishmania donovani; assay: Induction of cell cycle arrest in Leishmania donovani MHOM/SD/00/1S-2D promastigotes assessed as cell accumulation in subG1 phase at 10 uM incubated for 48 hrs by propidium iodide staining based flow cytometric analysis (RVb = 4.6%); assay type: functional

Compound | IC50 [1] [µM] | IC50 [2] [µM] | IC50 [3] [µM] | selectivity ratio [4] | Activity [5] [%] | Activity [6] | other results
O=C(CN1CCN(c2ccccc2)CC1)NCCNc1cc(/C=C/c2ccccc2)nc2ccccc12 | 1.5 | 2.1 | 4.5 | 3 | – | – | –
O=C(CNc1ccc(Cl)cc1Cl)NCCNc1cc(/C=C/c2ccccc2)nc2ccccc12 | 1.2 | 8.4 | > 50 | > 41.6 | – | – | –
CC(C)(C)OC(=O)NCCCCNc1cc(/C=C/c2ccccc2)nc2ccccc12 | 4.9 | 0.56 | 3.7 | 0.8 | – | – | –
O=C(CN1CCOCC1)NCCNc1cc(/C=C/c2ccccc2)nc2ccccc12 | > 25 | 1.3 | > 50 | – | 79.8 | inactive | –
NCCNc1cc(/C=C/c2ccccc2)nc2ccccc12 | > 50 | 2.4 | 4.6 | < 0.1 | – | – | –
CCOCC(=O)NCCNc1cc(/C=C/c2ccccc2)nc2ccccc12 | 1.6 | 3.4 | 22.2 | 13.8 | 16.7 | inactive | Activity_index [7]: 1.6; Activity [8]: 3.12 µM; Activity [9]: Active; Activity [10]: Active; Drug uptake [11]: Active; Drug uptake [12]: Active; Activity [13]: Active; Activity [14]: 4.3%; Activity [15]: inactive; Activity [16]: Active; Activity [17]: Active; Activity [18]: Active; Activity [19]: Active; inhibition [20]: < 2%
CC(C)(C)OC(=O)NCCNc1cc(/C=C/c2ccccc2)nc2ccccc12 | 4.3 | 0.45 | 6.6 | 1.5 | – | – | –
O=C(CN1CCCC1)NCCCCNc1cc(/C=C/c2ccccc2)nc2ccccc12 | 5.3 | 0.2 | 7.1 | 1.4 | 23.3 | inactive | Activity [9]: Active; Activity [10]: Active
Cc1cc(N)c2ccccc2n1 | > 50 | 10.9 | > 50 | – | – | – | –
O=C(CN1CCCC1)NCCNc1cc(/C=C/c2ccccc2)nc2ccccc12 | 0.9 | 2.1 | 12.5 | 13.9 | 49.9 | inactive | –
CCN(CC)CC(=O)NCCNc1cc(/C=C/c2ccccc2)nc2ccccc12 | 0.9 | 1.6 | 0.7 | 0.8 | 43.2 | inactive | –
O=C(CNc1ccc(Cl)cc1Cl)NCCCCNc1cc(/C=C/c2ccccc2)nc2ccccc12 | 12.3 | 2.1 | 7.3 | 0.6 | – | – | –
COc1ccc2nc(C)cc(Nc3ccc(Oc4ccc(Cl)c5ccccc45)c(Cl)c3)c2c1 | 6.2 | 4.4 | > 50 | > 8.1 | – | – | Activity [21]: 22.5%
O=C(CNc1ccccc1)NCCCCNc1cc(/C=C/c2ccccc2)nc2ccccc12 | 6.9 | 1.6 | 3.3 | 0.48 | – | – | –
O=C(CN1CCCCC1)NCCNc1cc(/C=C/c2ccccc2)nc2ccccc12 | 1.2 | 2.1 | 4.7 | 3.4 | 46.4 | inactive | Activity [9]: Active; Activity [10]: Active
CN(C)CC(=O)NCCNc1cc(/C=C/c2ccccc2)nc2ccccc12 | 1.1 | 1.6 | 15 | 13.6 | 62.7 | inactive | –
CCN(CC)Cc1cc(Nc2cc(/C=C/c3ccccc3)nc3ccccc23)ccc1O | 9 | 9.6 | 37 | 4.1 | 81.8 | – | –
CN1CCN(CC(=O)NCCNc2cc(/C=C/c3ccccc3)nc3ccccc23)CC1 | 3.5 | 3.5 | 34 | 9.7 | 78.5 | inactive | –
CC(=O)Nc1cc(/C=C/c2ccccc2)nc2ccccc12 | 9.5 | – | > 25 | > 2.6 | – | – | –
Nc1cc(/C=C/c2ccccc2)nc2ccccc12 | 8.9 | 0.5 | 4.4 | 0.5 | – | – | –
CCOCC(=O)NCCCCNc1cc(/C=C/c2ccccc2)nc2ccccc12 | 4.5 | 1.06 | 7.2 | 1.6 | – | inactive | –
C(=C\c1cc(-c2c[nH]c3ccccc23)c2ccccc2n1)/c1ccccc1 | 1 | 1.5 | 4.1 | 4.1 | 64.6 | – | –
CC(=O)N(C(C)=O)c1cc(/C=C/c2ccccc2)nc2ccccc12 | 13.4 | 35.1 | > 25 | > 1.86 | – | – | –
C(=C\c1ccc2ccccc2n1)/c1ccccc1 | > 50 | > 50 | > 50 | – | – | – | Activity [18]: inactive; Activity [19]: inactive
NCCCCNc1cc(/C=C/c2ccccc2)nc2ccccc12 | > 25 | 0.44 | 6.6 | < 0.3 | – | – | –
O=C(CNc1ccccc1)NCCNc1cc(/C=C/c2ccccc2)nc2ccccc12 | 4.3 | 3.3 | 7.8 | 1.8 | – | – | –
